Activity calls are given as the source filed them.
Key:
[1] = system: Epidermal growth factor receptor (Homo sapiens), P00533 [UNDEFINED MUTATION]; conditions: PC-9, dose 10-1000 nM
[2] = system: PC-9; test: Anti-tumor activity against EGFR T790M/del19 mutant expressing gefitinib-resistant human PC-9 cells xenografted in Balb-c nu/nu mouse assessed as prolonged survival at 75 mg/kg, po administered for 42 days; format: functional, organism-based; conditions: time 42.0 day
[3] = system: BaF3; test: Inhibition of EGFR-del19 mutant in mouse BaF3 cells assessed as inhibition of ERK phosphorylation at 10 to 1000 nM incubated for 6 hrs by Western blotting analysis; format: cell-based; conditions: dose 10-1000 nM
Method in brief: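 Ba/F3 cells carrying the stated EGFR mutant were made IL-3-independent after 1 week of 7 µM blasticidin selection. They were grown in low-glucose DMEM with 10% FBS and exposed to inhibitor for 6 h. Cells were washed in cold PBS, lysed in SDS buffer (100 mM Tris, 1% SDS, 10% glycerol) and boiled 5 min. Protein was measured by BCA, run on SDS-PAGE, transferred to PVDF, blocked in 5% BSA or milk/TBS-T, and immunoblotted.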

[4] = system: BaF3; conditions: Mus musculus, dose 10-1000 nM, time 6.0 hrs
[5] = system: Epidermal growth factor receptor (Homo sapiens), P00533 [UNDEFINED MUTATION]; conditions: PC-9, dose 500.0 nM, time 48.0 hrs
[6] = system: PC-9; test: Inhibition of EGFR T790M/del19 mutant in human PC-9 cells assessed as reduction in S6 phosphorylation at 10 to 1000 nM by Western blotting analysis; format: cell-based; conditions: dose 10-1000 nM

Sequence of Epidermal growth factor receptor (Homo sapiens), P00533 [UNDEFINED MUTATION] (P00533 whole entry, looked up, stated change not applied): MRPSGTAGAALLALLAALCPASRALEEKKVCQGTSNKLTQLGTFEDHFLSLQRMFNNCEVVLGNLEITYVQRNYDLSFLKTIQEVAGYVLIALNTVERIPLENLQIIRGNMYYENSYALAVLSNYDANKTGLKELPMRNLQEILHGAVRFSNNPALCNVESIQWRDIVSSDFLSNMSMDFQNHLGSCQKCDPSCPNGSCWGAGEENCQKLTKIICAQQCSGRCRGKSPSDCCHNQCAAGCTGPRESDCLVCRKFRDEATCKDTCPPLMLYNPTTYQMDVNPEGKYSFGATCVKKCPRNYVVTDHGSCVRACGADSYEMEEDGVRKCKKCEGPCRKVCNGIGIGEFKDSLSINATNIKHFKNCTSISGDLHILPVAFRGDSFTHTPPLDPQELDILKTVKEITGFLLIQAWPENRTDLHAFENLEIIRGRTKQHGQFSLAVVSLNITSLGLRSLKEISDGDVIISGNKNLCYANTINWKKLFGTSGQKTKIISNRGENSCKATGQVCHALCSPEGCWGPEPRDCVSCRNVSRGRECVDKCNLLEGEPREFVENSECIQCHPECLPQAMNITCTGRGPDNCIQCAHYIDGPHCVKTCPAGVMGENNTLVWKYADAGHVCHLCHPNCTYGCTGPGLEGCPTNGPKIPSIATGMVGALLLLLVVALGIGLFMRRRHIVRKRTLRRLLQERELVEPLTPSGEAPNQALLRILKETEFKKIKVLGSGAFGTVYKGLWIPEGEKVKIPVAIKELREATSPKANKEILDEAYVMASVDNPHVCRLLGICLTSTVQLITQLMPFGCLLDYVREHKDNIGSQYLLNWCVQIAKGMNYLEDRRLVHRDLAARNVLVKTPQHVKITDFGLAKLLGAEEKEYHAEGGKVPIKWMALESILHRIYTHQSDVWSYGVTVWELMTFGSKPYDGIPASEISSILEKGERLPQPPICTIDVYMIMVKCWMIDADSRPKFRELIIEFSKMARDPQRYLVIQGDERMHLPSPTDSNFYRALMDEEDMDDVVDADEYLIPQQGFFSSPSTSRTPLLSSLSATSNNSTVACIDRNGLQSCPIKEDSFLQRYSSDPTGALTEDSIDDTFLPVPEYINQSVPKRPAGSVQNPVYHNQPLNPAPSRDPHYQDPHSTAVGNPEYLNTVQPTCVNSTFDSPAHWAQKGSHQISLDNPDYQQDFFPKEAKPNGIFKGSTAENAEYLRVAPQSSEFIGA

COc1cc(N2CCC(N3CCN(C)CC3)CC2)ccc1Nc1ncc(Cl)c(Nc2ccccc2P(C)(C)=O)n1 [BRIGATINIB]
active: inhibition [1] | Activity [2] | inhibition [3] | inhibition [4] | inhibition [5] | inhibition [6]

— ChEMBL document CHEMBL5705906 (Nat Commun, 2017)
